These results are taken from ChEMBL document CHEMBL1141573, “Quinolone 3-carboxylic acid pharmacophore: design of second generation HIV-1 integrase inhibitors” (J Med Chem, 2008).

The EC50 is the concentration needed to bring the measured effect to its halfway point. As a reminder, the IC50 is the midpoint of a concentration-inhibition curve. Low readings indicate inhibition by little substance, high ones a need for much substance. In general, CC50 refers to the concentration that lowers cell viability or growth by half. A low value points to harm at low concentration.

Calls of active or inactive are those of the source. The calls are words filed in the database; no cut-off is given here.

The subject of series [1] is Human immunodeficiency virus 1. The experiment in a line: Antiviral activity against HIV1 in MT4 cells assessed as inhibition of viral-induced cytopathic effect by MTT method. To be noted: Human immunodeficiency virus 1, MT4. It is filed as functional, organism-based. The method, boiled down:
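MT-4 cells (RPMI 1640 with 10% heat-inactivated FCS, 2 mM L-glutamine, 37 °C, 5% CO2) infected with 100–300 CCID50 of HIV-1(IIIB) in presence of 5-fold serial compound dilutions. Viral CPE read by MTT reduction to formazan measured spectrophotometrically. IC50 = concentration giving 50% protection against CPE.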
(In general: Protection from cytopathic effect is a common read-out in antiviral testing.)

In series [2] the target is Human immunodeficiency virus type 1 integrase (Human immunodeficiency virus 1) (UniProt Q7ZJM1). Description: Inhibition of HIV1 integrase at 100 uM. A digest of the protocol:
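Wild-type recombinant IN (200 nM final) preincubated with compound 30 min at 30 °C in buffer with 7.5 mM MnCl2, 10% DMSO, MOPS pH 7.2. Then 20 nM 5′-32P-labeled 21-mer U5 LTR duplex added for 1 h. Reactions quenched with formamide loading dye. Conversion to 19-mer (3′-processing) and strand transfer products gives % inhibition versus DNA alone and DNA plus IN.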

Series [3] has as its target T1, Human immunodeficiency virus type 1 integrase (Human immunodeficiency virus 1, UniProt Q7ZJM1). Description: Inhibition of HIV1 integrase strand transfer activity.
The target in series [4] is T1, Human immunodeficiency virus type 1 integrase. Description: Inhibition of HIV1 integrase 3'-end processing activity. A digest of the protocol:
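Wild-type recombinant IN, 200 nM final, preincubated with inhibitor at 30 °C for 30 min in buffer with 7.5 mM MnCl2, 10% DMSO, 25 mM MOPS pH 7.2. Then 20 nM 5′-32P-labeled 21-mer U5 LTR duplex substrate added, incubated a further 1 h. 21-mer to 19-mer conversion gives % inhibition versus DNA-alone and no-drug controls. IC50 from log concentration versus % inhibition.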

A short description of series [5]: Cytotoxicity against human MT4 cells. It is filed as cell-based. A digest of the protocol:
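Viability of mock-infected MT-4 cells after 5 days of incubation, measured by MTT reduction to formazan read spectrophotometrically; CC50 derived.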

Human immunodeficiency virus type 1 integrase (Human immunodeficiency virus 1), sequence (Q7ZJM1 as listed by the source): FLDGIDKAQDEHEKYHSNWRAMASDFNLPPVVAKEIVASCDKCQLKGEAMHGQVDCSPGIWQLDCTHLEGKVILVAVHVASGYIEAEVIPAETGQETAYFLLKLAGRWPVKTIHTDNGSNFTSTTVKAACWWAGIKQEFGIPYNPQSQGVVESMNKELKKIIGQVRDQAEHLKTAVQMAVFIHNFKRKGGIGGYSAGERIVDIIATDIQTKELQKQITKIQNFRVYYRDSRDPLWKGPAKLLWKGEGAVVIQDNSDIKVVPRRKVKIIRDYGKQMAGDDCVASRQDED
T1 sequence (Q7ZJM1 whole entry): as the sequence (Q7ZJM1 as listed by the source) above

For `CC(C)[C@H](CO)n1cc(C(=O)O)c(=O)c2cc(Cc3cccc(Cl)c3F)ccc21`, in series [1], the EC50 is 0.007 µM. Take `O=C(O)CSc1nnc2n(Cc3ccc(F)cc3)c3ccccc3n12`: the outcome in series [2] was inactive. For `CCOc1cc(N(CC)CC)ccc1/C=C1\C(=O)N(c2nnn[nH]2)N=C1C`, the results for the IC50 in series [3] and in series [4] were 65 µM and 61 µM, respectively. Regarding `COc1cc(CNc2nn[nH]n2)ccc1OCc1c(F)cccc1Cl`, the outcome in series [2] was inactive. For `CCOc1cc(/C=C2\C(=O)N(c3nnn[nH]3)N=C2C)ccc1OC`, the IC50 amounted to 59 µM in series [3] and 75 µM in series [4]. With `Cc1ccc2[nH]c(CNC(=O)CCC(=O)O)cc2c1`, the outcome in series [2] was inactive. Take `O=C(O)CSc1ccc(-c2nc3ccccc3[nH]2)cn1`: the result in series [2] was inactive. For the molecule `O=C(O)CSc1nnc(-c2ccco2)c(-c2ccco2)n1`, the IC50 in series [3] was found to be 5 µM; in series [4], 18 µM. Regarding `COc1cc(CNc2nn[nH]n2)ccc1OCc1ccc(F)cc1`, in series [2], the outcome was inactive. Still for that read-out and setting: to `O=C(O)CCCC(=O)Nc1nc(-c2cccc3ccccc23)cs1` belongs “inactive”. With `O=C(O)CN1C(=O)/C(=C2\SC(=S)N(C(Cc3ccccc3)C(=O)O)C2=O)c2ccccc21` (stereo unspecified), the IC50 in series [3] came to 66 µM; in series [4], 92 µM. As for `COc1cc2c(cc1Cc1cccc(Cl)c1F)c(=O)c(C(=O)O)cn2[C@@H](CO)C(C)C`, in series [1], the EC50 was found to be 0.0009 µM. `COc1cc(CNc2nn[nH]n2)ccc1OCc1ccc(Cl)cc1`: in series [2], the result was inactive. Still for that read-out and setting: with `COc1ccc2[nH]c(SCC(=O)Nc3cc(C(=O)O)ccc3C)nc2c1` the entry was “inactive”. Take `O=C(O)C1CC=CCC1C(=O)Nc1ccc(Cc2ccncc2)cc1` (stereo unspecified): the outcome in series [2] was inactive. In the case of `O=C(CSc1ncccc1C(=O)O)Nc1cccc2ccccc12`, the result in series [2] was inactive. For the molecule `Cc1ccc(C)c(NC(=O)CSc2ncccc2C(=O)O)c1`, in series [2], the outcome was inactive. Same read-out and setting: with `Cc1ccc(OCc2nnc(SC(C)C(=O)O)n2-c2ccccc2)cc1` (stereo unspecified) the entry was “inactive”; with `CCCn1nc(NC(=O)CCC(=O)O)c2cc3cc(C)ccc3nc21`, “inactive”; with `CCN(C(=O)CCC(=O)O)c1nc(CC(=O)Nc2ccc(Cl)cc2)cs1`, “inactive”. `O=C(O)CSc1nc(Nc2ccccc2)nc(N2CCOCC2)n1`: the IC50 in series [3] and in series [4] was more than 100 µM in each case. `Cc1ccc2nc(-c3ccc(NC(=O)/C=C/C(=O)O)cc3)sc2c1`: the IC50 in series [3] was found to be 23 µM; in series [4], 48 µM.

Consider `O=C(O)c1ccccc1SCCSc1ccccc1C(=O)O`, for which the outcome in series [2] was inactive. On the same count and under the same terms, to `O=C(Nc1ccccn1)c1ccc(NC(=O)C2CC=CCC2C(=O)O)cc1` (stereo unspecified) belongs “inactive”; to `O=C(O)c1cccc(OCC(O)Cn2cnc3ccccc32)c1` (stereo unspecified), “inactive”.

As for `CCn1c(CNC(=O)CCC(=O)O)cc2ccccc21`, the result in series [2] was inactive. Turning to `CCOc1cc(CNc2nn[nH]n2)ccc1OCc1ccccc1`, in series [2], the outcome was inactive. Regarding `O=C(O)CSc1nc(-c2ccccc2)cc(C(F)(F)F)n1`, the IC50 in series [3] and in series [4] was more than 100 µM throughout. As for `CCOc1cc(C2NC(C(=O)O)CS2)ccc1OCc1cccc(C)c1` (stereo unspecified), in series [2], the outcome was inactive. As to `COc1cc(CNc2nn[nH]n2)ccc1OCc1c(Cl)cccc1Cl`, the outcome in series [2] was inactive. On to `CCOc1cc(/C=C2\C(=O)N(c3nnn[nH]3)N=C2C)cc(Cl)c1OCC`, for which the IC50 in series [3] amounted to 4 µM; in series [4], 7 µM. As for `COc1cccc(NC(=O)c2sc3[nH]c(=O)c(C(=O)O)cc3c2N)c1`, the IC50 in series [3] was determined as 43 µM; in series [4], 82 µM. On to `Cc1cc(OCn2ccc(C(=O)O)n2)ccc1Cl`, for which the outcome in series [2] was inactive.

Consider `CC1=NN(c2nnn[nH]2)C(=O)/C1=C\c1cc(Cl)c(O)c(Cl)c1`, for which the figures for the IC50 in series [3] and in series [4] were 13 µM and 11 µM, respectively. For `Nc1c(C(=O)Nc2ccc(Cl)c(Cl)c2)sc2[nH]c(=O)c(C(=O)O)cc12`, the IC50 in series [3] turned out to be 5 µM; in series [4], 14 µM. On to `N#Cc1c(-c2ccc(Cl)cc2)cc(-c2ccccc2)nc1SCC(=O)O`, for which the IC50 was 60 µM in series [3] and 98 µM in series [4]. With `Cc1nc2ccccc2n1CC(O)COc1cccc(C(=O)O)c1` (stereo unspecified), the outcome in series [2] was inactive. With `COc1ccc(-c2ccc(-c3nnn(C(C)C(=O)O)n3)cc2)cc1` (stereo unspecified), in series [2], the result was inactive.

Take `COc1cc(/C=C2\C(=O)N(c3nnn[nH]3)N=C2C)cc(Cl)c1OC`: the IC50 in series [3] stood at 4 µM; in series [4], 5 µM.

In the case of `COc1ccc(/C=C2\C(=O)N(c3nnn[nH]3)N=C2C)cc1OCc1ccccc1Cl`, the IC50 in series [3] was determined as 5 µM; in series [4] it was 14 µM.

Take `O=C(O)c1c[nH]c2ccc(Cc3cccc(Cl)c3F)cc2c1=O`: in series [1], the EC50 turned out to be 0.805 µM.

As for `O=C(O)c1cn(CCO)c2ccc(Cc3cccc(Cl)c3F)cc2c1=O`, the EC50 in series [1] was 0.076 µM.

Turning to `O=C(CSc1nnc(-c2ccc(Cl)cc2)n1-c1ccccc1)N/N=C/c1ccccc1C(=O)O`, in series [2], the outcome was inactive.

Take `COc1cc2c(cc1Cc1cccc(Cl)c1F)c(=O)c(C(=O)O)cn2CCO`: in series [1], the EC50 came to 0.017 µM. In the case of `CCOc1cc(CNc2nn[nH]n2)ccc1OCc1ccc(C)cc1`, the result in series [2] was inactive. On the same count and under the same terms, with `CCn1nc(NC(=O)CCC(=O)O)c2cc3cc(C)ccc3nc21` the entry was “inactive”. Turning to `O=C(O)c1ccccc1NC(=O)c1ccccc1S(=O)(=O)Nc1ccc(Oc2ccccc2)cc1`, the IC50 in series [3] came out at 18 µM; in series [4], 42 µM. As to `COc1cc(NC(=O)c2ccc3c(c2)C(=O)N(c2ccccc2OC)C3=O)c(C(=O)O)cc1OC`, the outcome in series [2] was inactive.

In the case of `COc1cc(C2NC(C(=O)O)CS2)ccc1OCc1c(Cl)cccc1Cl` (stereo unspecified), the outcome in series [2] was inactive. Same read-out and setting: to `O=C(Nc1ccccc1C(=O)O)c1ccc(CN2CCc3ccccc3C2)cc1` belongs “inactive”; to `CCn1nc(NC(=O)CCCC(=O)O)c2cc3cc(C)ccc3nc21`, “inactive”. In the case of `CCOc1cc(CNc2nn[nH]n2)cc(Cl)c1OCc1ccc(Cl)cc1`, the IC50 in series [3] is 52 µM; in series [4] it was more than 100 µM. Consider `COc1cc(CNc2nn[nH]n2)ccc1OCc1cccc(C)c1`, for which the result in series [2] was inactive. `O=C(O)C1CC(=O)N(c2ccc(OCc3ccccc3Cl)cc2)C1` (stereo unspecified): in series [2], the outcome was inactive.

As to `Cc1nn(-c2ccccc2)c2sc(-c3nnc(SCC(=O)O)o3)cc12`, the outcome in series [2] was inactive. For `Cc1ccc2nc(NC(=O)CCC(=O)O)sc2c1`, the outcome in series [2] was inactive. For the molecule `Cc1ccc(C(=O)O)cc1NC(=O)CSc1nc2ccccc2s1`, the values for the IC50 in series [3] and in series [4] were 17 µM and 63 µM, respectively. Take `O=C(O)CSc1nnc(COc2cccc3ccccc23)o1`: the outcome in series [2] was inactive. For `O=C(O)C1CCCCC1C(=O)Nc1ccc(Oc2cccc3ccccc23)cc1` (stereo unspecified), the IC50 in series [3] was 34 µM; in series [4], more than 100 µM. It took 3.5 µM to reach half-maximal cytotoxicity in series [5] (CC50). Regarding `COc1cc(CNc2nn[nH]n2)ccc1OCc1cccc(Cl)c1`, the result in series [2] was inactive.

As to `COc1cc(CNc2nn[nH]n2)ccc1OCc1ccc(C)cc1`, the result in series [2] was inactive.

As for `O=C(O)CSc1nc(-c2cccs2)cc(C(F)(F)F)n1`, the IC50 in series [3] and in series [4] was more than 100 µM throughout. In the case of `Cc1ccc2nc(NC(=O)CSCC(=O)O)sc2c1`, the result in series [2] was inactive. Turning to `O=C(O)C(O)C(O)c1nc2cc3ccccc3cc2[nH]1` (stereo unspecified), the IC50 in series [3] is 46 µM; in series [4], more than 100 µM. On to `O=C(O)CSCC(=O)Nc1nc(-c2ccccc2)cs1`, for which the outcome in series [2] was inactive. Take `O=C(O)C1CC(=O)N(c2ccc(OCc3c(F)cccc3Cl)cc2)C1` (stereo unspecified): the outcome in series [2] was inactive. As for `O=C(O)COc1ccc2c(-c3ccccc3)cc(=O)oc2c1`, the outcome in series [2] was inactive. Same read-out and setting: with `Cc1cc(-c2cccnc2)c(C#N)c(SCC(=O)O)n1` the entry was “inactive”. Regarding `COc1ccc(-c2nnc(SCC(=O)N/N=C/c3ccccc3C(=O)O)n2-c2ccccc2)cc1OC`, the outcome in series [2] was inactive. Take `COc1ccc(/C=N/Nc2nc(C(=O)O)cs2)cc1`: the result in series [2] was inactive.
